ChEMBL document CHEMBL1671686, “Carbapenem-resistant KPC-2-producing Escherichia coli in a Tel Aviv Medical Center, 2005 to 2008” (2010)

Experiments:
Type in all cases: functional
[1] = tested on: Escherichia coli; assay: Antimicrobial activity against Escherichia coli DH10B by vitek-2 method; details: K-12 DH10B
Procedure, shortened: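 Plasmid-free recipient E. coli DH10B, used as the host for electroporation transformants, was tested for susceptibility on the automated Vitek-2 system.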

[2] = tested on: Escherichia coli; assay: Antimicrobial activity against Escherichia coli DH10B by Etest; details: K-12 DH10B
[3] = tested on: Escherichia coli; assay: Antimicrobial activity against Escherichia coli isolate 157T expressing beta-lactamase KPC2 and PFGE cluster 3 isolated from urine of patient by agar dilution method
Procedure, shortened: (§1)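 Transformant strains. Plasmids purified from the clinical isolates were electroporated into E. coli DH10B. Transformants were selected on LB agar with 100 μg/ml ampicillin, and colonies were PCR-screened for blaKPC before susceptibility testing.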

[4] = tested on: Escherichia coli; assay: Antimicrobial activity against Escherichia coli isolate 339T expressing beta-lactamase KPC2 and PFGE cluster 5 isolated from peritoneal fluid of patient by agar dilution method; procedure, shortened: as §1
[5] = tested on: Escherichia coli; assay: Antimicrobial activity against Escherichia coli isolate 360T expressing beta-lactamase KPC2, OXA-9 and PFGE cluster 1 isolated from urine of patient by agar dilution method; procedure, shortened: as §1
[6] = tested on: Escherichia coli; assay: Antimicrobial activity against Escherichia coli isolate 360 expressing beta-lactamase KPC2, CTX-M-15, OXA-9, TEM and PFGE cluster 1 isolated from urine of patient by agar dilution method; details: isolate 360, Urine
Procedure, shortened: (§2)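 Clinical carbapenem-resistant E. coli isolates collected Feb 2005–Oct 2008. Carbapenem MICs determined by agar dilution following CLSI protocols.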

[7] = tested on: Escherichia coli; assay: Antimicrobial activity against Escherichia coli isolate 1679T expressing beta-lactamase KPC2, TEM and PFGE cluster 6 isolated from peritoneal fluid of patient by agar dilution method; procedure, shortened: as §1
[8] = tested on: Escherichia coli; assay: Antimicrobial activity against Escherichia coli isolate 329T expressing beta-lactamase KPC2 and PFGE cluster 2 isolated from blood of patient by agar dilution method; procedure, shortened: as §1
[9] = tested on: Escherichia coli; assay: Antimicrobial activity against Escherichia coli isolate 386 expressing beta-lactamase KPC2, CTX-M-15, OXA-9, TEM and PFGE cluster 1 isolated from wound of patient by agar dilution method; procedure, shortened: as §2
[10] = tested on: Escherichia coli; assay: Antimicrobial activity against Escherichia coli isolate 544 expressing beta-lactamase KPC2, TEM and PFGE cluster 4 isolated from abscess of patient by agar dilution method
Procedure, shortened: (§3)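 Clinical carbapenem-resistant E. coli isolates from the hospital, February 2005 to October 2008. Carbapenem MICs were determined by agar dilution following CLSI protocols.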

[11] = tested on: Escherichia coli; assay: Antimicrobial activity against Escherichia coli isolate 543T expressing beta-lactamase KPC2 and PFGE cluster 4 isolated from synovial fluid of patient by agar dilution method; procedure, shortened: as §1
[12] = tested on: Escherichia coli; assay: Antimicrobial activity against Escherichia coli isolate 547T expressing beta-lactamase KPC2 and PFGE cluster 4 isolated from blood of patient by agar dilution method; procedure, shortened: as §1
[13] = tested on: Escherichia coli; assay: Antimicrobial activity against Escherichia coli isolate 386T expressing beta-lactamase KPC2, OXA-9 and PFGE cluster 1 isolated from wound of patient by agar dilution method; procedure, shortened: as §1
[14] = tested on: Escherichia coli; assay: Antimicrobial activity against Escherichia coli isolate 547 expressing beta-lactamase KPC2, TEM and PFGE cluster 4 isolated from blood of patient by agar dilution method; procedure, shortened: as §2
[15] = tested on: Escherichia coli; assay: Antimicrobial activity against Escherichia coli isolate 157 expressing beta-lactamase KPC2, CTX-M-15, TEM and PFGE cluster 3 isolated from urine of patient by agar dilution method; details: isolate 157, Urine; procedure, shortened: as §2
[16] = tested on: Escherichia coli; assay: Antimicrobial activity against Escherichia coli isolate 540 expressing beta-lactamase KPC2, TEM and PFGE cluster 4 isolated from synovial fluid of patient by agar dilution method; procedure, shortened: as §3
[17] = tested on: Escherichia coli; assay: Antimicrobial activity against Escherichia coli isolate 339 expressing beta-lactamase KPC2, TEM and PFGE cluster 5 isolated from peritoneal fluid of patient by agar dilution method; procedure, shortened: as §3
[18] = tested on: Escherichia coli; assay: Antimicrobial activity against Escherichia coli isolate 1679 expressing beta-lactamase KPC2, SHV-12, TEM and PFGE cluster 6 isolated from peritoneal fluid of patient by agar dilution method; procedure, shortened: as §3
[19] = tested on: Escherichia coli; assay: Antimicrobial activity against Escherichia coli isolate 329 expressing beta-lactamase KPC2, CTX-M-2, TEM and PFGE cluster 2 isolated from blood of patient by agar dilution method; procedure, shortened: as §3
[20] = tested on: Escherichia coli; assay: Antimicrobial activity against Escherichia coli isolate 540 expressing beta-lactamase KPC2, TEM and PFGE cluster 4 isolated from synovial fluid of patient by vitek-2 method
[21] = tested on: Escherichia coli; assay: Antimicrobial activity against Escherichia coli isolate 329 expressing beta-lactamase KPC2, CTX-M-2, TEM and PFGE cluster 2 isolated from blood of patient by vitek-2 method
[22] = tested on: Escherichia coli; assay: Antimicrobial activity against Escherichia coli isolate 339 expressing beta-lactamase KPC2, TEM and PFGE cluster 5 isolated from peritoneal fluid of patient by vitek-2 method
[23] = tested on: Escherichia coli; assay: Antimicrobial activity against Escherichia coli isolate 339T expressing beta-lactamase KPC2 and PFGE cluster 5 isolated from peritoneal fluid of patient by vitek-2 method
[24] = tested on: Escherichia coli; assay: Antimicrobial activity against Escherichia coli isolate 360 expressing beta-lactamase KPC2, CTX-M-15, OXA-9, TEM and PFGE cluster 1 isolated from urine of patient by vitek-2 method
[25] = tested on: Escherichia coli; assay: Antimicrobial activity against Escherichia coli isolate 386T expressing beta-lactamase KPC2, OXA-9 and PFGE cluster 1 isolated from wound of patient by vitek-2 method
[26] = tested on: Escherichia coli; assay: Antimicrobial activity against Escherichia coli isolate 157 expressing beta-lactamase KPC2, CTX-M-15, TEM and PFGE cluster 3 isolated from urine of patient by vitek-2 method
[27] = tested on: Escherichia coli; assay: Antimicrobial activity against Escherichia coli isolate 386 expressing beta-lactamase KPC2, CTX-M-15, OXA-9, TEM and PFGE cluster 1 isolated from wound of patient by vitek-2 method
[28] = tested on: Escherichia coli; assay: Antimicrobial activity against Escherichia coli isolate 1679 expressing beta-lactamase KPC2, SHV-12, TEM and PFGE cluster 6 isolated from peritoneal fluid of patient by vitek-2 method
[29] = tested on: Escherichia coli; assay: Antimicrobial activity against Escherichia coli isolate 543 expressing beta-lactamase KPC2, CTX-M-15, TEM and PFGE cluster 4 isolated from synovial fluid of patient by vitek-2 method
[30] = tested on: Escherichia coli; assay: Antimicrobial activity against Escherichia coli isolate 547T expressing beta-lactamase KPC2 and PFGE cluster 4 isolated from blood of patient by vitek-2 method
[31] = tested on: Escherichia coli; assay: Antimicrobial activity against Escherichia coli isolate 157T expressing beta-lactamase KPC2 and PFGE cluster 3 isolated from urine of patient by vitek-2 method
[32] = tested on: Escherichia coli; assay: Antimicrobial activity against Escherichia coli isolate 360T expressing beta-lactamase KPC2, OXA-9 and PFGE cluster 1 isolated from urine of patient by vitek-2 method
[33] = tested on: Escherichia coli; assay: Antimicrobial activity against Escherichia coli isolate 329T expressing beta-lactamase KPC2 and PFGE cluster 2 isolated from blood of patient by vitek-2 method
[34] = tested on: Escherichia coli; assay: Antimicrobial activity against Escherichia coli isolate 543T expressing beta-lactamase KPC2 and PFGE cluster 4 isolated from synovial fluid of patient by vitek-2 method
[35] = tested on: Escherichia coli; assay: Antimicrobial activity against Escherichia coli isolate 544 expressing beta-lactamase KPC2, TEM and PFGE cluster 4 isolated from abscess of patient by vitek-2 method
[36] = tested on: Escherichia coli; assay: Antimicrobial activity against Escherichia coli isolate 547 expressing beta-lactamase KPC2, TEM and PFGE cluster 4 isolated from blood of patient by vitek-2 method
[37] = tested on: Escherichia coli; assay: Antimicrobial activity against Escherichia coli isolate 1679T expressing beta-lactamase KPC2, TEM and PFGE cluster 6 isolated from peritoneal fluid of patient by vitek-2 method

Measured: MIC

O=C(O)c1cn(C2CC2)c2cc(N3CCNCC3)c(F)cc2c1=O [CIPROFLOXACIN]
< 0.25 µg/mL: [1]

C[C@@H](O)[C@H]1C(=O)N2C(C(=O)O)=C(SCCNC=N)C[C@H]12 [IMIPENEM ANHYDROUS]
8 µg/mL: [15] | [18] | [19]
0.25 µg/mL: [2]
4 µg/mL: [6] | [10] | [14] | [16]
1 µg/mL: [5] | [7] | [9] | [12] | [13]
2 µg/mL: [3] | [4] | [8] | [11] | [17]

C[C@H]1COc2c(N3CCN(C)CC3)c(F)cc3c(=O)c(C(=O)O)cn1c23.C[C@H]1COc2c(N3CCN(C)CC3)c(F)cc3c(=O)c(C(=O)O)cn1c23.O [LEVOFLOXACIN]
< 0.25 µg/mL: [23] | [25] | [30] | [31] | [32] | [33] | [34] | [1] | [37]
> 8 µg/mL: [20] | [21] | [22] | [24]; isolate 360, Urine | [26]; isolate 157, Urine | [27] | [28] | [29] | [35] | [36]

C[C@@H](O)[C@H]1C(=O)N2C(C(=O)O)=C(S[C@@H]3CN[C@H](C(=O)N(C)C)C3)[C@H](C)[C@H]12 [MEROPENEM]
8 µg/mL: [19]
2 µg/mL: [17]
0.25 µg/mL: [2] | [13]
16 µg/mL: [18]
0.5 µg/mL: [7] | [11] | [12]
1 µg/mL: [3] | [4] | [5] | [8] | [9]
4 µg/mL: [6] | [10] | [14] | [15] | [16]

GENTAMICIN
4 µg/mL: [25] | [27]
< 1 µg/mL: [23] | [26] | [30] | [31] | [33] | [34] | [1] | [37]
> 16 µg/mL: [20] | [21] | [22] | [28] | [29] | [35] | [36]
2 µg/mL: [24] | [32]
